What all share (conditions): Homo sapiens
Compound in data set [1]: O=C(Nc1ncnc2c1ncn2CP(=O)(O)O)c1cccc(-c2ccccc2)c1
Description: Uncompetitive inhibition of recombinant cN-II (unknown origin) assessed as substrate Kcat using varying level of IMP as substrate by HPLC method based Lineweaver-Burk plot analysis. Summed up:
(§1)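 Enzyme, alone or with compound, was mixed with IMP (0.2 to 3 mM) under stirring at 37 °C in imidazole pH 6.5/NaCl/MgCl2 buffer. Samples were taken every 7 s and quenched with 10% perchloric acid. IMP and inosine were quantified by SAX HPLC in 10 mM ammonium phosphate pH 5.5. Data were fitted to competitive, non-competitive, uncompetitive or mixed inhibition equations.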

Compound in data set [2]: O=C(Nc1ncnc2c1ncn2CP(=O)(O)O)c1cccc(-c2ccccc2)c1
Description: Noncompetitive inhibition of recombinant cN-II (unknown origin) assessed as substrate Km using varying level of IMP as substrate by HPLC method based Lineweaver-Burk plot analysis. Summed up:
as §1

Compound in data set [3]: O=C(Nc1ncnc2c1ncn2CP(=O)(O)O)c1cccc(-c2ccccc2)c1
Briefly: Noncompetitive inhibition of recombinant cN-II (unknown origin) assessed as substrate Kcat using varying level of IMP as substrate by HPLC method based Lineweaver-Burk plot analysis. Summed up:
as §1

Compound in data set [4]: O=C(Nc1ncnc2c1ncn2CP(=O)(O)O)c1cccc(-c2ccccc2)c1
Description: Mixed type inhibition of recombinant cN-II (unknown origin) assessed as substrate Kcat using varying level of IMP as substrate by HPLC method based Lineweaver-Burk plot analysis. Summed up:
as §1

Compound in data set [5]: O=C(Nc1ncnc2c1ncn2CP(=O)(O)O)c1cccc(-c2ccccc2)c1
Description: Mixed type inhibition of recombinant cN-II (unknown origin) assessed as substrate Km using varying level of IMP as substrate by HPLC method based Lineweaver-Burk plot analysis. Summed up:
as §1

Compound in data set [6]: O=C(Nc1ncnc2c1ncn2CP(=O)(O)O)c1cccc(-c2ccccc2)c1
Description: Competitive inhibition of recombinant cN-II (unknown origin) using varying level of IMP as substrate assessed as substrate Kcat by HPLC method based Lineweaver-Burk plot analysis. In a few lines: as §1

Compound in data set [7]: O=C(Nc1ncnc2c1ncn2CP(=O)(O)O)c1cccc(-c2ccccc2)c1
Briefly: Competitive inhibition of recombinant cN-II (unknown origin) using varying level of IMP as substrate assessed as substrate Km by HPLC method based Lineweaver-Burk plot analysis. Summed up:
as §1

Compound in data set [8]: O=C(Nc1ncnc2c1ncn2CP(=O)(O)O)c1cccc(-c2ccccc2)c1
Description: Uncompetitive inhibition of recombinant cN-II (unknown origin) assessed as substrate Km using varying level of IMP as substrate by HPLC method based Lineweaver-Burk plot analysis. Summed up: as §1

B1: 5'-nucleotidase (Homo sapiens), P21589 (protein)
chain: MCPRAARAPATLLLALGAVLWPAAGAWELTILHTNDVHSRLEQTSEDSSKCVNASRCMGGVARLFTKVQQIRRAEPNVLLLDAGDQYQGTIWFTVYKGAEVAHFMNALRYDAMALGNHEFDNGVEGLIEPLLKEAKFPILSANIKAKGPLASQISGLYLPYKVLPVGDEVVGIVGYTSKETPFLSNPGTNLVFEDEITALQPEVDKLKTLNVNKIIALGHSGFEMDKLIAQKVRGVDVVVGGHSNTFLYTGNPPSKEVPAGKYPFIVTSDDGRKVPVVQAYAFGKYLGYLKIEFDERGNVISSHGNPILLNSSIPEDPSIKADINKWRIKLDNYSTQELGKTIVYLDGSSQSCRFRECNMGNLICDAMINNNLRHTDEMFWNHVSMCILNGGGIRSPIDERNNGTITWENLAAVLPFGGTFDLVQLKGSTLKKAFEHSVHRYGQSTGEFLQVGGIHVVYDLSRKPGDRVVKLDVLCTKCRVPSYDPLKMDEVYKVILPNFLANGGDGFQMIKDELLRHDSGDQDINVVSTYISKMKVIYPAVEGRIKFSTGSHCHGSFSLIFLSLWAVIFVLYQ
In the case of B1, the kcat in data set [1] was 54.1 s⁻¹; in data set [3], 53.1 s⁻¹; in data set [4], 49.9 s⁻¹; in data set [6] it was 49.9 s⁻¹. The Km in data set [2] is 1260 µM; in data set [5], 1070 µM; in data set [7], 1070 µM; in data set [8] it was 1360 µM.
